The values that follow come from article PMC5551971 (ACS chemical biology, 2017).

The structures appear in SMILES notation. “Also recorded” adds a separate entry of the source.

Assay [1] concerns the target T1, PLK1 (Homo sapiens, UniProt P53350). Put plainly: i-AZD1775 affinity pulldown with AZD1775 competition, PLK1 immunoblot. It is filed as binding. As to conditions: H322 whole cell lysates, 20 μM free AZD1775. (In general: In western blotting, separated proteins are transferred to a membrane and probed.)
The test system of assay [2] is H322 cells. In words: Immunoblot analysis of γH2AX. It is filed as cell-based. As to conditions: 4 h; for induction of DNA damage (γH2AX): parental H322 and cWEE1 control cells, AZD1775 1 μM or cisplatin 17 μM. The method, boiled down: (§1)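 H322 cells and H322-derived CRISPR-Cas9 clones were used: WEE1 knockouts made by targeting the exon 1/intron 1 splice site, plus a control clone with WEE1 intact. Cells were exposed for 4 h to 1 μM test compound or to cisplatin (14 μM in the H322/H1648 comparison; 17 μM in the parental/clone comparison). γH2AX and total H2AX were detected by immunoblot, tracking the ~16 kDa and mono-ubiquitinated ~25 kDa γH2AX bands.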

Assay [3] deals with H322, A427, H1155 and H1648 NSCLC cells. In words: Cell viability of NSCLC cell lines, 72 h treatment. As to conditions: several NSCLC cell lines, single agent. It is filed as cell-based.
Assay [4] deals with T1, PLK1. Put plainly: In vitro kinase assay panel. As to conditions: 100 nM or 1000 nM AZD1775. In kind it is biochemical.
Assay [5] deals with cWEE1-KO[18] and cWEE1-KO[19] H322 WEE1 knockout clones. In words: Immunoblot analysis of γH2AX in WEE1 CRISPR-Cas9 knockout clones. As to conditions: 4 h, 1 μM AZD1775. It is filed as cell-based. The method, boiled down:
as §1

The next assay deals with LYN (Homo sapiens, UniProt P07948). In words: In vitro kinase assay panel. As to conditions: 100 nM or 1000 nM AZD1775. In kind it is biochemical.
In assay [6] the target is T1, PLK1. In words: In vitro kinase assay. In kind it is biochemical.
For assay [7], the system named is H322 cells. Put plainly: Immunoblot analysis of PARP1 and caspase 3 cleavage. It is filed as cell-based.
The next assay deals with SRC (Homo sapiens, UniProt P12931). Put plainly: In vitro kinase assay panel. In kind it is biochemical. As to conditions: 100 nM or 1000 nM AZD1775.
Assay [8] concerns cWEE1-KO[18] and cWEE1-KO[19] H322 WEE1 knockout clones. In words: CellTiterGlo viability of H322 WEE1 CRISPR-Cas9 knockout clones. In kind it is cell-based. As to conditions: 72 h. In general terms: In ATP-based viability assays light output follows the ATP content of the culture.

T1 sequence (P53350 whole entry, canonical isoform): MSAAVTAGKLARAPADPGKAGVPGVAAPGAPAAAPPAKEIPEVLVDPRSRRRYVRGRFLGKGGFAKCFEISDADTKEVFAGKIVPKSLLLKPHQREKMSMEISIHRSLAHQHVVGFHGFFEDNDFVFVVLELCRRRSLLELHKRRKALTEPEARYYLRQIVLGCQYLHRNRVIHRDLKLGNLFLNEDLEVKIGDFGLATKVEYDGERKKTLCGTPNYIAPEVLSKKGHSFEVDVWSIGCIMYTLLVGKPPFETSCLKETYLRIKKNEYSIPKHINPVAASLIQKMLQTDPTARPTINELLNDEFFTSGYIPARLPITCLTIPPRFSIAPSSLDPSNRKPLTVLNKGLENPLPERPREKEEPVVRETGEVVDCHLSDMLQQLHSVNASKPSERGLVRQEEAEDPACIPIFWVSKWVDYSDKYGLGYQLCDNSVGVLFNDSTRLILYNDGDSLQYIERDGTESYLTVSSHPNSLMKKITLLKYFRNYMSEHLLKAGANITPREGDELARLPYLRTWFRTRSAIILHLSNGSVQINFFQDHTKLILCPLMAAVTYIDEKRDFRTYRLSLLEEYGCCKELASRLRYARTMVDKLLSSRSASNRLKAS
Sequence of LYN (P07948 whole entry): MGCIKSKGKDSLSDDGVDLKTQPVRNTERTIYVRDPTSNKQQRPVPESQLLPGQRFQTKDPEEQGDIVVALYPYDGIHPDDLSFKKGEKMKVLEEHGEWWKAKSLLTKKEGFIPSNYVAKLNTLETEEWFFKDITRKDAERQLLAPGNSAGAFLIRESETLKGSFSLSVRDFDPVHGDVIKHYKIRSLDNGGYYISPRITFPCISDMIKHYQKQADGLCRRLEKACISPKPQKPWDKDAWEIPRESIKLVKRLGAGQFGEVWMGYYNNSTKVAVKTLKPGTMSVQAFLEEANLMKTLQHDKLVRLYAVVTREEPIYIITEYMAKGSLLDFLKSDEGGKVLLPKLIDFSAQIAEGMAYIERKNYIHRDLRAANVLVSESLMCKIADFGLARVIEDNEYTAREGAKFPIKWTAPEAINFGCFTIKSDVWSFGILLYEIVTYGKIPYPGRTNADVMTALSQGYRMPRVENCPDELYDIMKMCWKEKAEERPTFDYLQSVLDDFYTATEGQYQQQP
Sequence of SRC (P12931 whole entry): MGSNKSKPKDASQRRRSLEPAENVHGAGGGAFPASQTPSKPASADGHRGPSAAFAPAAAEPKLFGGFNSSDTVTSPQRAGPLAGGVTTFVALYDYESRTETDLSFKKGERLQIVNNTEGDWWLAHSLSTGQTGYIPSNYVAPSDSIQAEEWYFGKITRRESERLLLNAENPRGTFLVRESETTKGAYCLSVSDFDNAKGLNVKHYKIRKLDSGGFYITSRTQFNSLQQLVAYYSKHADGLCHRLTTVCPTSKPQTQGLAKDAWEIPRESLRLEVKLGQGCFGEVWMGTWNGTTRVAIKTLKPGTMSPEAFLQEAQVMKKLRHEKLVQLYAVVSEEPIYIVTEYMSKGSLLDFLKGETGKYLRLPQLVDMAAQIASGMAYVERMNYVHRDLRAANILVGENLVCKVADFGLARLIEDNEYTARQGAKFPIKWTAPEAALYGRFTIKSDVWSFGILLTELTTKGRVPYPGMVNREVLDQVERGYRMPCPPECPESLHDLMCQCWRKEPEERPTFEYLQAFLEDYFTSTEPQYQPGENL

As to `C=CCn1c(=O)c2cnc(Nc3ccc(N4CCN(C)CC4)cc3)nc2n1-c1cccc(C(C)(C)O)n1` [AZD1775], at PLK1 [1], the “PLK1 enrichment in i-AZD1775 pulldown on competition with AZD1775” value was “completely abrogated its enrichment”. Moreover, the “phosphorylation of Serine 139 in histone H2AX (γH2AX)” value with H322 cells [2] (H322 cells, 1 μM AZD1775) is “potently increased”. In addition, the “induction of DNA damage (γH2AX)” value with H322 cells [2] is reported as “can induce DNA damage”. Also, the “inhibition of viability, potency” value in assay [3] is recorded as “sub- to low micromolar potency”. Besides, the PLK1 inhibition result on PLK1 [4] is listed as “potent AZD1775 targets”. The “γH2AX in WEE1 knockout clones” value in assay [5] was “further increased γH2AX”. Also, on LYN, the LYN inhibition entry is recorded as “potent AZD1775 targets”. The compound also displayed an IC50 against PLK1 [6] of 22 to 34 nM. Also, in the assay with H322 cells [7] (H322 versus H1648 cells, 48 h), the “PARP1 and caspase-3 cleavage (apoptosis induction)” value is listed as “markedly more pronounced in H322 cells than in H1648”. The SRC inhibition result on SRC is recorded as “potent AZD1775 targets”. Besides, the “sensitivity of WEE1-reconstituted clone cWEE1-KO[18](RC9)” value in [8] was “completely reversed the sensitizing effect”.

As to `CC[C@@H]1C(=O)N(C)c2cnc(Nc3ccc(C(=O)NC4CCN(C)CC4)cc3OC)nc2N1C1CCCC1` [BI-2536], the “apoptosis by PARP1 and caspase 3 cleavage” value in the assay with H322 cells [7] (H322 cells, 0.03 μM BI-2536 compared with 1 μM AZD1775) was “strongly induced apoptosis; also recorded: higher degree of apoptosis than 1 μM AZD1775”.

In the case of `N.N.[Cl][Pt][Cl]` [cisplatin], the “induction of DNA damage (γH2AX)” value in the assay on H322 cells [2] is “can induce DNA damage”.

As usually defined, the IC50 is the concentration needed to halve the response being measured. Read a high IC50 as a need for much substance.
